CRFBP-R2 block: antagonists of CRF-BP/CRF-R2 complex, primary screen, cell-based, HEK293, calcium dye fluorescence, uHTS; inhibition, % at 11.8 µM; CRF-induced calcium fluorescence; hit rate 0.59% among 350,000;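 active means inhibition of the ligand-induced calcium signal above about 50% at the single tested concentration, limit read from the data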
proKLK7 act: proKLK7 zymogen activators, primary screen, biochemical, fluorescence intensity; Kallikrein-7 (Homo sapiens), P49862; purified proKLK7, EDANS-DABCYL substrate fluorescence; 100% is mature enzyme control, 0% vehicle; activation, % at 7 µM; hit rate 0.9% among 370,000; AID 652039, 2013;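 active means activation above the mean of all tested compounds plus 3 SD, computed per campaign excluding outliers beyond control limits, cut at about 13% in these data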
Tn6 DDE FP: inhibitors of Tn6 peptide binding to fibrin DD(E), primary screen, biochemical, fluorescence polarization, human fibrin, Tn6 probe; hit rate 0.21% among 370,000; Fibrin DD(E) TRITC-Tn6 fluorescence polarization displacement; inhibition, % at 8.3 µM;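 active means inhibition above a per-campaign cutoff: mean of compounds within control limits plus 3 SD, cut at about 15% in these data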
DDE Tn7 FP inh: inhibitors of Tn7 peptide binding to fibrin DD(E), primary screen, biochemical, fluorescence polarization, human fibrin, Tn7 probe; Fibrinogen beta chain (Homo sapiens), P02675; hit rate 0.13% among 370,000; inhibition, % at 8.3 µM; FP displacement of FITC-Tn7 peptide from fibrin DD(E); 0% = median of compound wells per plate;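 active means inhibition above the mean of compounds falling within the control limits plus 3 SD of them, cut at about 14% in these data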
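assay system = human clot-derived fibrin DD(E) complex | quantity = Fibrin-DD(E) at 2 µM final | timing = 10 min preincubation, 3 h with tracer, room temperature | signal = fluorescence polarization | measure = percent inhibition | benchmarks = high control wells with 10 µM unlabelled Aha-Tn7 peptide (full inhibition) | replicates = singlicate testing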
CRFBP-R2 agonist: agonists of CRF-BP/CRF-R2 complex, primary screen, cell-based, HEK293, calcium dye fluorescence, uHTS; calcium dye fluorescence (FLIPR); percent of saturating CRF peptide response; activation, % at 13.2 µM; hit rate 0.46% among 350,000;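 active means activation of at least 50%, plus an integration ratio under a set limit after plate pattern correction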
CendR NRP1 mod: modulators of CendR peptide binding to NRP-1, primary screen, biochemical, fluorescence polarization, uHTS | AID 602438, 2012 | FAM-RPARPAR peptide binding to NRP-1 | inhibition, % at 25 µM | hit rate 0.85% among 360,000;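 active means inhibition or corrected inhibition above about 18%, plus a signal ratio from 0.5 to 1.5, limit read from the data, passing the limit was not always enough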
Target sequence (O14786 whole entry, looked up): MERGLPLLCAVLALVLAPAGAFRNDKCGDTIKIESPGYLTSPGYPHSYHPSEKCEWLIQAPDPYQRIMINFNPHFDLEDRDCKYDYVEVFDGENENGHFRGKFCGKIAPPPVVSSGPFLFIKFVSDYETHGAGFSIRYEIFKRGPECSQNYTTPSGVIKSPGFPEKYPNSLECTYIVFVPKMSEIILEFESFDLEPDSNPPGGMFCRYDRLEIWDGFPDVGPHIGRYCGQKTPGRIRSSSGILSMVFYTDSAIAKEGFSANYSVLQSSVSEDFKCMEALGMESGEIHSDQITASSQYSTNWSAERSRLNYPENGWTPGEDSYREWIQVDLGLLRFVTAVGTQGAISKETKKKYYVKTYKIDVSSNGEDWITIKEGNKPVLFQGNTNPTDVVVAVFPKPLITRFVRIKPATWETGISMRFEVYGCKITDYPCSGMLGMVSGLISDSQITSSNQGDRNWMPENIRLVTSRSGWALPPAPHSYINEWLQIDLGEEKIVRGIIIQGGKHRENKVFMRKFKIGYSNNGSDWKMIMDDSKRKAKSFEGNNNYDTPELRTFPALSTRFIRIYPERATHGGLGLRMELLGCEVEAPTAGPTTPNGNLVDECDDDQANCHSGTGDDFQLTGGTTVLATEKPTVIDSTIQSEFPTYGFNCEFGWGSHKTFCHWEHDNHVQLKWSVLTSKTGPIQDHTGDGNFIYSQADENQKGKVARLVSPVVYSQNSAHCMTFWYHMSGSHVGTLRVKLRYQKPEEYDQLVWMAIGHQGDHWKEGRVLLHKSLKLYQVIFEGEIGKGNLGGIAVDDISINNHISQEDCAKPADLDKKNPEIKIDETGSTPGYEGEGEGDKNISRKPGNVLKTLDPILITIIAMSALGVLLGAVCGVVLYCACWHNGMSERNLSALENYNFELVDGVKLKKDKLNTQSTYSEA
Numbers stand for hits. The list is not random: actives were taken first. Their share in the collection is about 2.9%.

`COc1ccccc1N1C(=O)S/C(=C\c2ccc(C)s2)C1=O` gave CRFBP-R2 block inactive, proKLK7 act inactive, Tn6 DDE FP inactive, DDE Tn7 FP inh inactive, CRFBP-R2 agonist inactive and CendR NRP1 mod inactive.
`O=C(O)C1C2C=CC(O2)C1C(=O)Nc1ccc(S(=O)(=O)N2CCc3ccccc32)cc1` (stereo not drawn) gave CRFBP-R2 block inactive, proKLK7 act inactive, Tn6 DDE FP inactive, DDE Tn7 FP inh inactive, CRFBP-R2 agonist inactive and CendR NRP1 mod inactive.
Screening O=C(c1ccc(NS(=O)(=O)c2cccc([N+](=O)[O-])c2)cc1)N1CCCCCC1 returned CRFBP-R2 block 115, proKLK7 act inactive, Tn6 DDE FP inactive, DDE Tn7 FP inh inactive, CRFBP-R2 agonist inactive and CendR NRP1 mod inactive.
For COCCn1c(SCC(=O)c2ccc3c(c2)OCCO3)nnc1-c1ccco1 the results were CRFBP-R2 block 97.5, proKLK7 act inactive, Tn6 DDE FP inactive, DDE Tn7 FP inh inactive, CRFBP-R2 agonist inactive and CendR NRP1 mod inactive.
For Cc1cccc(N2CCN(C(=O)c3ccnn3C)CC2)c1C the results were CRFBP-R2 block inactive, proKLK7 act inactive, Tn6 DDE FP inactive, DDE Tn7 FP inh inactive, CRFBP-R2 agonist inactive and CendR NRP1 mod 25.
Screening CCc1cc(=O)oc2c3c(cc(OCC(=O)NCc4ccco4)c12)OC(C)(C)CC3 returned CRFBP-R2 block inactive, CRFBP-R2 agonist inactive and CendR NRP1 mod inactive.
Screening CCc1nnc(NC(=O)CSc2nnc(CCc3nc4ccccc4[nH]3)n2C)s1 returned CRFBP-R2 block inactive, proKLK7 act inactive, Tn6 DDE FP inactive, DDE Tn7 FP inh inactive, CRFBP-R2 agonist inactive and CendR NRP1 mod 19.
CC(=O)NC(Cc1ccc2c(c1)OCO2)C(=O)N1CCCC1 (stereo not drawn) was read as proKLK7 act inactive, Tn6 DDE FP inactive and DDE Tn7 FP inh inactive.
For CCC[C@H]1[C@@H](NC(=O)C#Cc2ccccc2)CC[C@@]23CCCN2C(=O)CCC[C@@H]13 the results were Tn6 DDE FP inactive and DDE Tn7 FP inh inactive.
Cc1nc(SCC(=O)Nc2nc3ccccc3s2)c(C#N)c(C)c1C was read as CRFBP-R2 block inactive, proKLK7 act inactive, Tn6 DDE FP inactive, DDE Tn7 FP inh inactive, CRFBP-R2 agonist inactive and CendR NRP1 mod inactive.
`O=[N+]([O-])/C(C(Cl)=C(Cl)Cl)=C(/NC1CC1)Sc1ccccc1` gave CRFBP-R2 block 56, proKLK7 act inactive, Tn6 DDE FP inactive, DDE Tn7 FP inh inactive, CRFBP-R2 agonist inactive and CendR NRP1 mod inactive.
For Nc1ncnc(NNC(=O)CNC(=O)c2c(F)cccc2Cl)c1[N+](=O)[O-] the results were CRFBP-R2 block 100.7, proKLK7 act inactive, Tn6 DDE FP inactive, DDE Tn7 FP inh inactive, CRFBP-R2 agonist inactive and CendR NRP1 mod inactive.
CCC(CO)Nc1cccc2c1S(=O)(=O)N(Cc1cn(Cc3ccc(F)cc3)nn1)Cc1ccccc1O2 (stereo not drawn) was read as proKLK7 act inactive, Tn6 DDE FP inactive and DDE Tn7 FP inh inactive.
COC(=O)[C@]12C[C@H](CC(=O)NCc3cccc4ccccc34)C(=O)N(Cc3ccc(Cl)cc3Cl)C1=C[C@H](C1CCCC1)O[C@@H]2C was read as proKLK7 act inactive, Tn6 DDE FP inactive and DDE Tn7 FP inh inactive.
Cc1ccc(S(=O)(=O)N2[C@@H](c3ccc(Cl)cc3)C(C(=O)O)=CC[C@H]2c2ccc(C(C)C)cc2)cc1 was read as CRFBP-R2 block inactive, proKLK7 act inactive, Tn6 DDE FP inactive, DDE Tn7 FP inh inactive, CRFBP-R2 agonist inactive and CendR NRP1 mod inactive.
COCc1[nH]nc2c1C(c1ccc(C)cc1)NC2=O (stereo not drawn) was read as proKLK7 act inactive, Tn6 DDE FP inactive and DDE Tn7 FP inh inactive.
Screening Cc1cccc(N2CC(O)(c3cccs3)[N+]3=C2CCCC3)c1 (stereo not drawn) returned CRFBP-R2 block 94, proKLK7 act inactive, Tn6 DDE FP inactive, DDE Tn7 FP inh inactive, CRFBP-R2 agonist inactive and CendR NRP1 mod inactive.
O=C(CCc1ccccc1)N[C@H]1[C@H](OC(=O)c2cnccn2)CCC[C@]12C(=O)N(Cc1ccccc1)c1ccccc12 was read as proKLK7 act inactive, Tn6 DDE FP inactive and DDE Tn7 FP inh inactive.
`C=CCN1[C@H](C)COc2cccc(N3CCCC3)c2S1(=O)=O` gave proKLK7 act inactive, Tn6 DDE FP inactive and DDE Tn7 FP inh inactive.
`O=C(c1ccc([N+](=O)[O-])cc1)N(Cc1ccccc1)Cc1ccccc1` gave CRFBP-R2 block 67.6, proKLK7 act inactive, Tn6 DDE FP inactive, DDE Tn7 FP inh inactive, CRFBP-R2 agonist inactive and CendR NRP1 mod inactive.
For COc1ccc(CCN2C(=O)CC(Cc3ccccc3)C2=O)cc1OC (stereo not drawn) the results were CRFBP-R2 block 79, proKLK7 act inactive, Tn6 DDE FP inactive, DDE Tn7 FP inh inactive, CRFBP-R2 agonist inactive and CendR NRP1 mod inactive.
Screening O=C1/C(=C/c2cccnc2)SC(=S)N1NS(=O)(=O)c1ccccc1 returned CRFBP-R2 block inactive, proKLK7 act inactive, Tn6 DDE FP inactive, DDE Tn7 FP inh inactive, CRFBP-R2 agonist inactive and CendR NRP1 mod inactive.
Screening Cc1ccc(NC(=S)NNc2ncc(C(F)(F)F)cc2Cl)cc1 returned CRFBP-R2 block inactive, proKLK7 act inactive, Tn6 DDE FP inactive, DDE Tn7 FP inh inactive, CRFBP-R2 agonist inactive and CendR NRP1 mod inactive.
`OCCNc1ncnc2ccc(Br)cc12` gave CRFBP-R2 block inactive, proKLK7 act inactive, Tn6 DDE FP inactive, DDE Tn7 FP inh inactive, CRFBP-R2 agonist inactive and CendR NRP1 mod 44.2.
`O=C1CCCN1CCCNc1nc(NCc2cccs2)nc2ccsc12` gave proKLK7 act inactive, Tn6 DDE FP inactive, DDE Tn7 FP inh inactive and CendR NRP1 mod 25.6.
For O=[N+]([O-])c1ccc(C2=NN(c3ccccc3)C(c3ccco3)C2)cc1 (stereo not drawn) the results were CRFBP-R2 block inactive, proKLK7 act inactive, Tn6 DDE FP inactive, DDE Tn7 FP inh inactive, CRFBP-R2 agonist 104.8 and CendR NRP1 mod inactive.
`O=C1N/C(=N/N=C/c2ccc(F)cc2)SC1c1ccccc1` (stereo not drawn) gave CRFBP-R2 block 52, proKLK7 act inactive, Tn6 DDE FP inactive, DDE Tn7 FP inh inactive, CRFBP-R2 agonist inactive and CendR NRP1 mod inactive.
`Clc1ccc([C@H]2OC[C@@]3(CNCCc4c[nH]c5ccccc45)CS[C@H](c4ccc(Cl)cc4)N23)cc1` gave proKLK7 act inactive, Tn6 DDE FP inactive and DDE Tn7 FP inh inactive.
For O=C(c1ccc([N+](=O)[O-])cc1)N(Cc1ccc(Br)cc1)N1C(=O)CCCC1=O the results were CRFBP-R2 block inactive, proKLK7 act inactive, Tn6 DDE FP inactive, DDE Tn7 FP inh inactive, CRFBP-R2 agonist 59.1 and CendR NRP1 mod inactive.

High-throughput results deposited in PubChem by several laboratories.
